Assays:
Assay type in all cases: functional
[1] = tested on: Enterococcus faecalis; assay: Antibacterial activity against Enterococcus faecalis M6534 clinical isolate expressing vanB gene by microdilution test
Summary of the method: (§1)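 MIC by standard broth microdilution following CLSI recommendations, in Mueller Hinton broth supplemented with Ca²⁺ (20-25mg/L) and Mg²⁺ (10-12.5mg/L); peptides tested against a panel of multi-resistant clinical isolates plus ATCC reference strains.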

[2] = tested on: Escherichia coli; assay: Antibacterial activity against Escherichia coli M7859 clinical isolate expressing blaCIT gene by microdilution test; summary of the method: as §1
[3] = tested on: Pseudomonas aeruginosa; assay: Antibacterial activity against Pseudomonas aeruginosa PCOS12 by microdilution test
Summary of the method: (§2)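 MIC by standard broth microdilution following CLSI recommendations, in Mueller Hinton broth supplemented with Ca²⁺ (20-25 mg/L) and Mg²⁺ (10-12.5 mg/L); ATCC reference strains included in the panel.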

[4] = tested on: Acinetobacter sp.; assay: Antibacterial activity against Acinetobacter sp. M9665 clinical isolate expressing blaOXA-51 gene by microdilution test; summary of the method: as §1
[5] = tested on: Staphylococcus aureus; assay: Antibacterial activity against Staphylococcus aureus M6276 clinical isolate expressing ermA and lnuA gene by microdilution test; summary of the method: as §2
[6] = tested on: Klebsiella pneumoniae; assay: Antibacterial activity against Klebsiella pneumoniae PFAV3 by microdilution test; summary of the method: as §1
[7] = tested on: Pseudomonas aeruginosa; assay: Antibacterial activity against Pseudomonas aeruginosa M7712 clinical isolate expressing blaSPM gene by microdilution test; summary of the method: as §2
[8] = tested on: Pseudomonas aeruginosa; assay: Antibacterial activity against Pseudomonas aeruginosa M5200 clinical isolate expressing blaVIM and blaGES-1 gene by microdilution test; summary of the method: as §2
[9] = tested on: Staphylococcus cohnii; assay: Antibacterial activity against Staphylococcus cohnii M6767 clinical isolate expressing mecA gene by microdilution test; summary of the method: as §2
[10] = tested on: Staphylococcus hominis; assay: Antibacterial activity against Staphylococcus hominis M2967 clinical isolate expressing mecA gene by microdilution test; summary of the method: as §2
[11] = tested on: Pseudomonas aeruginosa; assay: Antibacterial activity against Pseudomonas aeruginosa M11005 clinical isolate expressing blaKPC-2 gene by microdilution test; summary of the method: as §1
[12] = tested on: Acinetobacter sp.; assay: Antibacterial activity against Acinetobacter sp. M5282 clinical isolate expressing blaOXA-51 gene by microdilution test; summary of the method: as §1
[13] = tested on: Klebsiella pneumoniae; assay: Antibacterial activity against Klebsiella pneumoniae M9140 clinical isolate expressing blaCIT gene by microdilution test; summary of the method: as §1
[14] = tested on: Enterococcus faecalis; assay: Antibacterial activity against Enterococcus faecalis ATCC 29212 by microdilution test; summary of the method: as §1
[15] = tested on: Staphylococcus aureus; assay: Antibacterial activity against Staphylococcus aureus M2832 clinical isolate expressing mecA gene by microdilution test; summary of the method: as §2
[16] = tested on: Staphylococcus epidermidis; assay: Antibacterial activity against Staphylococcus epidermidis M2921 clinical isolate expressing mecA gene by microdilution test; summary of the method: as §2
[17] = tested on: Staphylococcus aureus; assay: Antibacterial activity against Staphylococcus aureus M4046 clinical isolate expressing mecA gene by microdilution test; summary of the method: as §2
[18] = tested on: Staphylococcus aureus; assay: Antibacterial activity against Staphylococcus aureus P28 clinical isolate expressing ermA gene by microdilution test; summary of the method: as §2
[19] = tested on: Pseudomonas aeruginosa; assay: Antibacterial activity against Pseudomonas aeruginosa ATCC 27853 by microdilution test; summary of the method: as §1
[20] = tested on: Escherichia coli; assay: Antibacterial activity against Escherichia coli PNEU23 clinical isolate expressing blaOXA-GIII and blaTEM-1 gene by microdilution test; summary of the method: as §1
[21] = tested on: Staphylococcus epidermidis; assay: Antibacterial activity against Staphylococcus epidermidis M2919 clinical isolate expressing mecA gene by microdilution test; summary of the method: as §2
[22] = tested on: Klebsiella pneumoniae; assay: Antibacterial activity against Klebsiella pneumoniae M9491 clinical isolate expressing blaMOX gene by microdilution test; summary of the method: as §1
[23] = tested on: Staphylococcus hominis; assay: Antibacterial activity against Staphylococcus hominis M2973 clinical isolate expressing mecA gene by microdilution test; summary of the method: as §2
[24] = tested on: Staphylococcus epidermidis; assay: Antibacterial activity against Staphylococcus epidermidis M2923 by microdilution test; summary of the method: as §2
[25] = tested on: Acinetobacter sp.; assay: Antibacterial activity against Acinetobacter sp. PFAV1 clinical isolate expressing blaOXA-51, blaOXA-58 and blaPER gene by microdilution test; summary of the method: as §1
[26] = tested on: Enterococcus faecalis; assay: Antibacterial activity against Enterococcus faecalis M4899 clinical isolate expressing vanB gene by microdilution test; summary of the method: as §1
[27] = tested on: Staphylococcus aureus; assay: Antibacterial activity against Staphylococcus aureus M6794 clinical isolate expressing mecA gene by microdilution test; summary of the method: as §2
[28] = tested on: Escherichia coli; assay: Antibacterial activity against Escherichia coli PCOS15 clinical isolate expressing blaPER-2 and blaTEM-1 gene by microdilution test; summary of the method: as §1
[29] = tested on: Staphylococcus aureus; assay: Antibacterial activity against Staphylococcus aureus P204 clinical isolate expressing ermA gene by microdilution test; summary of the method: as §2
[30] = tested on: Klebsiella pneumoniae; assay: Antibacterial activity against Klebsiella pneumoniae M5825 clinical isolate expressing blaGES-3 and blaCTX-M-2 gene by microdilution test; summary of the method: as §1
[31] = tested on: Acinetobacter sp.; assay: Antibacterial activity against Acinetobacter sp. M5179 clinical isolate expressing blaOXA-51 gene by microdilution test; summary of the method: as §1
[32] = tested on: Klebsiella pneumoniae; assay: Antibacterial activity against Klebsiella pneumoniae M7647 clinical isolate expressing blaVIM, blaCTX-M-2, blaTEM-1 and blaSHV-1 gene by microdilution test; summary of the method: as §1
[33] = tested on: Enterococcus faecium; assay: Antibacterial activity against Enterococcus faecium M2481 clinical isolate expressing vanB gene by microdilution test; summary of the method: as §1
[34] = tested on: Staphylococcus aureus; assay: Antibacterial activity against Staphylococcus aureus P33 clinical isolate expressing msrA gene by microdilution test; summary of the method: as §2
[35] = tested on: Staphylococcus saprophyticus; assay: Antibacterial activity against Staphylococcus saprophyticus M2981 clinical isolate expressing mecA gene by microdilution test; summary of the method: as §2
[36] = tested on: Pseudomonas aeruginosa; assay: Antibacterial activity against Pseudomonas aeruginosa M7723 clinical isolate expressing blaKPC-2 gene by microdilution test; summary of the method: as §2
[37] = tested on: Enterococcus faecium; assay: Antibacterial activity against Enterococcus faecium M6261 by microdilution test; summary of the method: as §1
[38] = tested on: Enterococcus faecalis; assay: Antibacterial activity against Enterococcus faecalis ATCC 51299 clinical isolate expressing vanB gene by microdilution test; summary of the method: as §1
[39] = tested on: Acinetobacter sp.; assay: Antibacterial activity against Acinetobacter sp. M7489 clinical isolate expressing blaOXA-51 and blaTEM gene by microdilution test; summary of the method: as §1
[40] = tested on: Acinetobacter sp.; assay: Antibacterial activity against Acinetobacter sp. M5949 clinical isolate expressing blaOXA-23 and blaOXA-GVI gene by microdilution test; summary of the method: as §1
[41] = tested on: Enterococcus faecalis; assay: Antibacterial activity against Enterococcus faecalis M6383 clinical isolate expressing vanA gene by microdilution test; summary of the method: as §1
[42] = tested on: Pseudomonas aeruginosa; assay: Antibacterial activity against Pseudomonas aeruginosa M5470 by microdilution test; summary of the method: as §2
[43] = tested on: Escherichia coli; assay: Antibacterial activity against Escherichia coli PLCA1 clinical isolate expressing blaCTX-M-2 and blaTEM-1 gene by microdilution test; summary of the method: as §1
[44] = tested on: Staphylococcus saprophyticus; assay: Antibacterial activity against Staphylococcus saprophyticus M4070 clinical isolate expressing mecA gene by microdilution test; summary of the method: as §2
[45] = tested on: Pseudomonas aeruginosa; assay: Antibacterial activity against Pseudomonas aeruginosa M5109 clinical isolate expressing blaVIM and blaGES-1 gene by microdilution test; summary of the method: as §2
[46] = tested on: Enterococcus gallinarum; assay: Antibacterial activity against Enterococcus gallinarum M2723 clinical isolate expressing vanC1 and vanA gene by microdilution test; summary of the method: as §1
[47] = tested on: Escherichia coli; assay: Antibacterial activity against Escherichia coli ATCC 25922 by microdilution test; summary of the method: as §1
[48] = tested on: Acinetobacter sp.; assay: Antibacterial activity against Acinetobacter sp. M5277 clinical isolate expressing blaPER gene by microdilution test; summary of the method: as §1
[49] = tested on: Enterococcus faecium; assay: Antibacterial activity against Enterococcus faecium M2304 clinical isolate expressing vanA gene by microdilution test; summary of the method: as §1
[50] = tested on: Escherichia coli; assay: Antibacterial activity against Escherichia coli M9884 by microdilution test; summary of the method: as §1
[51] = tested on: Acinetobacter sp.; assay: Antibacterial activity against Acinetobacter sp. M7978 clinical isolate expressing blaIMP-1 gene by microdilution test; summary of the method: as §1
[52] = tested on: Staphylococcus haemolyticus; assay: Antibacterial activity against Staphylococcus haemolyticus M2976 clinical isolate expressing mecA gene by microdilution test; summary of the method: as §2
[53] = tested on: Enterococcus faecium; assay: Antibacterial activity against Enterococcus faecium PZAP95 by microdilution test; summary of the method: as §1

Substance: H-GLLKKWLKKWKEFKRIVGY-NH2
- MIC90 [1]: 256 µg/mL
- MIC90 [2]: 32 µg/mL
- MIC90 [3]: 64 µg/mL
- MIC90 [4]: 32 µg/mL
- MIC90 [5]: 128 µg/mL
- MIC90 [6]: 128 µg/mL
- MIC90 [7]: 64 µg/mL
- MIC90 [8]: 64 µg/mL
- MIC90 [9]: 16 µg/mL
- MIC90 [10]: 8 µg/mL
- MIC90 [11]: 64 µg/mL
- MIC90 [12]: 8 µg/mL
- MIC90 [13]: 32 µg/mL
- MIC90 [14]: 128 µg/mL
- MIC90 [15]: 128 µg/mL
- MIC90 [16]: 8 µg/mL
- MIC90 [17]: 128 µg/mL
- MIC90 [18]: 64 µg/mL
- MIC90 [19]: 64 µg/mL
- MIC90 [20]: 32 µg/mL
- MIC90 [21]: 16 µg/mL
- MIC90 [22]: 64 µg/mL
- MIC90 [23]: 4 µg/mL
- MIC90 [24]: 16 µg/mL
- MIC90 [25]: 16 µg/mL
- MIC90 [26]: 128 µg/mL
- MIC90 [27]: 64 µg/mL
- MIC90 [28]: 64 µg/mL
- MIC90 [29]: 64 µg/mL
- MIC90 [30]: 8 µg/mL
- MIC90 [31]: 32 µg/mL
- MIC90 [32]: 32 µg/mL
- MIC90 [33]: 16 µg/mL
- MIC90 [34]: 128 µg/mL
- MIC90 [35]: 8 µg/mL
- MIC90 [36]: 64 µg/mL
- MIC90 [37]: 16 µg/mL
- MIC90 [38]: 256 µg/mL
- MIC90 [39]: 16 µg/mL
- MIC90 [40]: 16 µg/mL
- MIC90 [41]: 128 µg/mL
- MIC90 [42]: 64 µg/mL
- MIC90 [43]: 64 µg/mL
- MIC90 [44]: 32 µg/mL
- MIC90 [45]: 64 µg/mL
- MIC90 [46]: 32 µg/mL
- MIC90 [47]: 32 µg/mL
- MIC90 [48]: 8 µg/mL
- MIC90 [49]: 16 µg/mL
- MIC90 [50]: 32 µg/mL
- MIC90 [51]: 8 µg/mL
- MIC90 [52]: 8 µg/mL
- MIC90 [53]: 16 µg/mL

Substance: H-RIVQRIKKWLLKWKKLGY-NH2
- MIC90 [1]: 256 µg/mL
- MIC90 [2]: 16 µg/mL
- MIC90 [3]: 64 µg/mL
- MIC90 [4]: 128 µg/mL
- MIC90 [5]: 64 µg/mL
- MIC90 [6]: 128 µg/mL
- MIC90 [7]: 64 µg/mL
- MIC90 [8]: 64 µg/mL
- MIC90 [9]: 8 µg/mL
- MIC90 [10]: 8 µg/mL
- MIC90 [11]: 128 µg/mL
- MIC90 [12]: 64 µg/mL
- MIC90 [13]: 32 µg/mL
- MIC90 [14]: 128 µg/mL
- MIC90 [15]: 64 µg/mL
- MIC90 [16]: 8 µg/mL
- MIC90 [17]: 32 µg/mL
- MIC90 [18]: 64 µg/mL
- MIC90 [19]: 64 µg/mL
- MIC90 [20]: 32 µg/mL
- MIC90 [21]: 8 µg/mL
- MIC90 [22]: 64 µg/mL
- MIC90 [23]: 4 µg/mL
- MIC90 [24]: 16 µg/mL
- MIC90 [25]: 64 µg/mL
- MIC90 [26]: 256 µg/mL
- MIC90 [27]: 64 µg/mL
- MIC90 [28]: 64 µg/mL
- MIC90 [29]: 32 µg/mL
- MIC90 [30]: 32 µg/mL
- MIC90 [31]: 64 µg/mL
- MIC90 [32]: 32 µg/mL
- MIC90 [33]: 16 µg/mL
- MIC90 [34]: 64 µg/mL
- MIC90 [35]: 8 µg/mL
- MIC90 [36]: 32 µg/mL
- MIC90 [37]: 16 µg/mL
- MIC90 [38]: 256 µg/mL
- MIC90 [39]: 64 µg/mL
- MIC90 [40]: 256 µg/mL
- MIC90 [41]: 128 µg/mL
- MIC90 [42]: 64 µg/mL
- MIC90 [43]: 64 µg/mL
- MIC90 [44]: 8 µg/mL
- MIC90 [45]: 64 µg/mL
- MIC90 [46]: 16 µg/mL
- MIC90 [47]: 32 µg/mL
- MIC90 [48]: 64 µg/mL
- MIC90 [49]: 8 µg/mL
- MIC90 [50]: 32 µg/mL
- MIC90 [51]: 64 µg/mL
- MIC90 [52]: 8 µg/mL
- MIC90 [53]: 16 µg/mL
